ChEMBL document CHEMBL4725387, “Synthesis and pharmacological evaluation of piperidine (piperazine)-amide substituted derivatives as multi-target antipsychotics” (Bioorg Med Chem Lett, 2020)
The source made the active and inactive calls. No cut-off for these calls is given here.

Tests used:
[1] = Cmax in rat at 10 mg/kg, po; type: ADME, organism-based; parameters: route oral, dose 10 mg/kg; settings: in vivo
Method in brief: (§1)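 Male rats, n = 6 per group, given a single oral dose of 10 mg/kg. PK parameters taken from serum concentration–time profiles: Cmax, Tmax, t1/2, AUC0-t, AUC0-∞, CL/F, F%.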

[2] = Oral bioavailability in rat at 10 mg/kg; type: ADME, organism-based; settings: in vivo; method in brief: as §1
[3] = […] in rat at 3 mg/kg, iv; type: ADME, organism-based; settings: in vivo
Method in brief: (§2)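 Male rats, n = 6 per group, given a single intravenous dose of 3 mg/kg. PK parameters taken from serum concentration–time profiles: t1/2, AUC0-t, AUC0-∞, clearance.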

[4] = target: 5-hydroxytryptamine receptor 2A (Homo sapiens, UniProt P28223); assay: Binding affinity to 5HT2A receptor (unknown origin)
5-hydroxytryptamine receptor 2A, sequence (P28223 whole entry): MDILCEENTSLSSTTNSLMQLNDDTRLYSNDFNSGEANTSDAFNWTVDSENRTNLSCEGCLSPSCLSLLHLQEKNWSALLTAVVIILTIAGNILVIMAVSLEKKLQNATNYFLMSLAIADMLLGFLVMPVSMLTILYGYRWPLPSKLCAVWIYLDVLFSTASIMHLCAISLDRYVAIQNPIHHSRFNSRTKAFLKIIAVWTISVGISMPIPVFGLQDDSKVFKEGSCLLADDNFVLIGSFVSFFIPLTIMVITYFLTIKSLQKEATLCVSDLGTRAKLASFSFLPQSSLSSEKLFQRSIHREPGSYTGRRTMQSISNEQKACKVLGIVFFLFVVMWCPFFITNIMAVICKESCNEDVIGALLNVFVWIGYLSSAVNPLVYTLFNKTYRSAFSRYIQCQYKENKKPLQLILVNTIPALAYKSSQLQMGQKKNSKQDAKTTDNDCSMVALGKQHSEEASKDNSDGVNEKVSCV

[5] = target: T1, 5-hydroxytryptamine receptor 2C (Homo sapiens, UniProt P28335); assay: Binding affinity to 5HT2C receptor (unknown origin)
T1 sequence (P28335 whole entry): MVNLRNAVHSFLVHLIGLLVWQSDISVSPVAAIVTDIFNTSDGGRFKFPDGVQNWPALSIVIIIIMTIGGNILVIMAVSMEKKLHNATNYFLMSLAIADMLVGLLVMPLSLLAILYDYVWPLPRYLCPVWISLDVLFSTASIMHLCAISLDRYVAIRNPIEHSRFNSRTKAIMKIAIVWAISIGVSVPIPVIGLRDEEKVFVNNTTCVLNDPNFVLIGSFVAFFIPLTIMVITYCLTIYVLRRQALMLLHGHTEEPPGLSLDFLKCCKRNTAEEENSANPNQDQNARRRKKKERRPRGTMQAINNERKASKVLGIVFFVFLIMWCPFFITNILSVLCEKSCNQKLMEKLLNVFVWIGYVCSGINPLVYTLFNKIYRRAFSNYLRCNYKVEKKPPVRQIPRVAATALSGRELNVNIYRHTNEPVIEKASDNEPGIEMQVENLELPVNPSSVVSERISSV
Method in brief: (§3)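 Radioligand displacement binding. Ki is the mean ± SEM of three experiments.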

Mus musculus [6] = assay: Antipsychotic activity in po dosed mouse assessed as suppression in DOI-induced head twitching response; type: functional
Method in brief: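 Mouse head twitch induced by DOI 1.0 mg/kg ip. Oral pretreatment at 0.01, 0.03, 0.1, 0.3 and 1.0 mg/kg in 30% PEG 400. ED50 reported with 95% confidence limits.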

D(2) dopamine receptor = D(2) dopamine receptor (Homo sapiens, UniProt P14416); assay: Binding affinity to D2 receptor (unknown origin); method in brief: as §3
D(2) dopamine receptor, sequence (P14416 whole entry): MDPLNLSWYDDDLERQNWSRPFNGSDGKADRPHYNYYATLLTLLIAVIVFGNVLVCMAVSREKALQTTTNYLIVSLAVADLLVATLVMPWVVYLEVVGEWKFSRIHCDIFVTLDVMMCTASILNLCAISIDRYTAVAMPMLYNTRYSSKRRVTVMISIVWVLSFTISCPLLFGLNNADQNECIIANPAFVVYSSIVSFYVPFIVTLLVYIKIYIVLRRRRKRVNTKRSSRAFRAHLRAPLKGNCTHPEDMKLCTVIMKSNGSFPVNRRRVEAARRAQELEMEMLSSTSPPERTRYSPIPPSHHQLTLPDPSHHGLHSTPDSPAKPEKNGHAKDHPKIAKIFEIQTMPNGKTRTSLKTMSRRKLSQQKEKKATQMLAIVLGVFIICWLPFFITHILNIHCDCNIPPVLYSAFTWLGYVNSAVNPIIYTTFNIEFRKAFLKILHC

[7] = target: T2, Alpha-2A adrenergic receptor (Homo sapiens, UniProt P08913); assay: Binding affinity to alpha2 adrenergic receptor (unknown origin); method in brief: as §3
T2 sequence (P08913 whole entry): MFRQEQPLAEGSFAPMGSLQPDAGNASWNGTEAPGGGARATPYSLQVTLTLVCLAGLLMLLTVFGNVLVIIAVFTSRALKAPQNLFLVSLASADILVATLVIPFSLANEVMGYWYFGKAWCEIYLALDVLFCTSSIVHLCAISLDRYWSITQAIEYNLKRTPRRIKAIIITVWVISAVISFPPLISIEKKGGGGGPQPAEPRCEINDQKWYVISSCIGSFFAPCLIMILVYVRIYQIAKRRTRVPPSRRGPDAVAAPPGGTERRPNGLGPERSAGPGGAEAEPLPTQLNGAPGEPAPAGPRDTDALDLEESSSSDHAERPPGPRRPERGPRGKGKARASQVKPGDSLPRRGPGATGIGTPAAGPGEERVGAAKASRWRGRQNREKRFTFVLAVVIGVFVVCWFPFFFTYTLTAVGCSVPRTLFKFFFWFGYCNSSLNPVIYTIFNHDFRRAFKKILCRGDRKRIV

Rattus norvegicus = assay: Memory enhancement effect in rat assessed as increase in total exploratory time for novel objects at 0.01 mg/kg, po administered 1 hr prior to acquisition trial and measured after 24 hrs by novel object recognition test; type: functional, organism-based; settings: time 25.0 hrs
Method in brief: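 Rat novel object recognition, n = 10. Oral dosing in 30% PEG 400 1 h before the acquisition trial with two identical objects. At 24 h one object was replaced by a novel one and exploration times were scored. Mean ± SEM, post-hoc Student's t-test versus vehicle.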

Mus musculus [8] = assay: Antipsychotic activity in po dosed mouse assessed as suppression of apomorphine-induced climbing behaviour; type: functional
Method in brief: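 Mice climbing induced by apomorphine 1.0 mg/kg sc. Test article given po at 0.01, 0.03, 0.1, 0.3 and 1.0 mg/kg in 30% PEG 400. ED50 reported with 95% confidence limits.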

[9] = Apparent oral clearance in rat at 10 mg/kg, po; type: ADME, organism-based; settings: in vivo; method in brief: as §1
[10] = target: Voltage-gated inwardly rectifying potassium channel KCNH2 (Homo sapiens, UniProt Q12809); assay: Inhibition of human ERG by patch-clamp method
Voltage-gated inwardly rectifying potassium channel KCNH2, sequence (Q12809 whole entry): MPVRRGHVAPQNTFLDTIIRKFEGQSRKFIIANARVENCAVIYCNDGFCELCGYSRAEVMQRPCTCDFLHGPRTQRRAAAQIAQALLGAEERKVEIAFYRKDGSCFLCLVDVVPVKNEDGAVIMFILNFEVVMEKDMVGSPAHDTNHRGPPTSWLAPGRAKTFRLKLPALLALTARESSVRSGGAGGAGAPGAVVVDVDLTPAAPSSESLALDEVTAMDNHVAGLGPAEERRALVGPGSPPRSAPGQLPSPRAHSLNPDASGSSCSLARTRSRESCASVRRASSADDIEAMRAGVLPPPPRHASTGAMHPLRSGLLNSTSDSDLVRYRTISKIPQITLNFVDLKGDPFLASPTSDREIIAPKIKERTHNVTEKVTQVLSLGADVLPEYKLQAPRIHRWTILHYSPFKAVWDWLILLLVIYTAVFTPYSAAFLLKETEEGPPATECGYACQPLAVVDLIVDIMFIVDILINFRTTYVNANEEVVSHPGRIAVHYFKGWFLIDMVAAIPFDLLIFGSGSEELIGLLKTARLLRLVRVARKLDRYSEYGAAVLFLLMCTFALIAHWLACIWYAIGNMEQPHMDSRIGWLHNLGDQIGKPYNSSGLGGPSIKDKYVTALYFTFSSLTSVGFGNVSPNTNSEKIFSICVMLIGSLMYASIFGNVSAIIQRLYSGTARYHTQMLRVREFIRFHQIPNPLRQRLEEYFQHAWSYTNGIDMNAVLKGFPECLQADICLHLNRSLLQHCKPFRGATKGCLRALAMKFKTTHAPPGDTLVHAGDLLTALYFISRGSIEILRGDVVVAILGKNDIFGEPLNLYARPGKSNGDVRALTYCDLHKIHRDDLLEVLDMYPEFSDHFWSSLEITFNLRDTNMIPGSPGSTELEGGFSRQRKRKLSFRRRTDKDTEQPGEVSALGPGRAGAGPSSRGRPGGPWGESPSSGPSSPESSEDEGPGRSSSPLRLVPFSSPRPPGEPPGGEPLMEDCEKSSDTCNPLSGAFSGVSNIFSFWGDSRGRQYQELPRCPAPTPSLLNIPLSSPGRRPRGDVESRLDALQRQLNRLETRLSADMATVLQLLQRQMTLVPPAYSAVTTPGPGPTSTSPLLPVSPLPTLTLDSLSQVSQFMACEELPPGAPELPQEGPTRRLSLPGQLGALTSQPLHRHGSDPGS

[11] = Half life in rat at 10 mg/kg, po; type: ADME, organism-based; settings: in vivo; method in brief: as §1
[12] = Tmax in rat at 10 mg/kg, po; type: ADME, organism-based; settings: in vivo; method in brief: as §1
Mus musculus [13] = assay: Antipsychotic activity in po dosed mouse assessed as reduction in MK-801-induced hyperlocomotor activity; type: functional
Method in brief: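 Mice hyperactivity induced by MK-801 0.3 mg/kg sc, locomotor activity recorded. Oral dosing at 0.01–1.0 mg/kg (five doses) in 30% PEG 400. ED50 reported with 95% confidence limits.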

[14] = target: 5-hydroxytryptamine receptor 6 (Homo sapiens, UniProt P50406); assay: Binding affinity to 5HT6 receptor (unknown origin); method in brief: as §3
5-hydroxytryptamine receptor 6, sequence (P50406 whole entry): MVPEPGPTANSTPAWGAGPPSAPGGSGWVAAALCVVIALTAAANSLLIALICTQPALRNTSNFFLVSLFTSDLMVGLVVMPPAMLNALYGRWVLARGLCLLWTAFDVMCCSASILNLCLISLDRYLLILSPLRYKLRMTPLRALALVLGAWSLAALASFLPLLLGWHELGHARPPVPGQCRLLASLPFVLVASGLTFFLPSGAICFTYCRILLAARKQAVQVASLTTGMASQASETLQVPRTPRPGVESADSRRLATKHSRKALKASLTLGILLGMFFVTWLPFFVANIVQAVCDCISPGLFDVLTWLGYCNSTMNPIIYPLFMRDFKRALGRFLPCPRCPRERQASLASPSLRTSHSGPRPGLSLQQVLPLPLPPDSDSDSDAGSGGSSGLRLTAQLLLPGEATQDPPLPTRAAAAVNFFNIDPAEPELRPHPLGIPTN

[15] = AUC (0 to t) in rat at 3 mg/kg, iv; type: ADME, organism-based; parameters: dose 3 mg/kg; settings: in vivo; method in brief: as §2

Cmax [1]: 745 ng/mL
F [2]: 31.04%
CL/F [3]: 3.22 mL/h
Ki [4]: 7.8 nM
Ki [5]: 1990 nM
Ki (D(2) dopamine receptor): 2.1 nM
Ki [7]: 16.3 nM
CL/F [9]: 0.173 mL/min
half-life [11]: 3.34 h
Tmax [12]: 7 h
Ki [14]: 12.9 nM
AUC(0-t) [15]: 879 ng·h/mL
SMILES: CC(=O)Nc1ccc(OCCCN2CCC(c3noc4cc(F)ccc34)CC2)cc1
Activity (Mus musculus [6]): Dose-dependent effect
ED50 (Mus musculus [6]): 0.22 mg/kg
Activity (Rattus norvegicus): inactive
ED50 (Mus musculus [8]): 0.28 mg/kg
IC50 [10]: 2980 nM
ED50 (Mus musculus [13]): 0.19 mg/kg
